Test results published in PMC7012720 (Journal of inorganic biochemistry, 2019).
“And” between values parts separate entries of the source, which are not always exact repeats. Identical values can stand only once. Like-named read-outs stand apart in the source and are kept apart here.

Columns and labels:
Log = format: physicochemical; conditions: for Estimated Log(Do/w) of protonation state: best fit of Figures 2–4, error +/− 0.2
Method in brief: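 Modified shake-flask method in the dark, using 0.1 M acetate (pH 4.00–5.25) or 0.1 M phosphate (pH 5.8–8.0) buffer. Octanol and buffer were mutually pre-saturated for 24 h. Test compound (200 μM) in buffer-saturated octanol was stirred 1:1 with octanol-saturated buffer for 24 h at ambient temperature. The filtered aqueous phase was quantified by UV-Vis. logD = log([Ru]org/[Ru]aq), quadruplicate mean. Per-species values were fitted from pKa-based fractions.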

[1] = Mole fractions of protonation states calculated from pKa values; format: physicochemical
[2] = standard deviation in parenthesis; cited from earlier work
MDA-MD-231 (breast CSC) = conditions: cited from earlier work
MCF7 (breast cancer) = conditions: cited from earlier work
MCF10A (normal) = conditions: cited from earlier work
HeLa (cervical cancer) = conditions: cited from earlier work
[3] = read-out: IC50 light, irradiation for one hour with blue light (450 nm)

[(bipy)2Ru(6,6’-dhbp)]^2+ [Compound 1A]
Estimated Log(Do/w) of protonation state (Log; Acidic Form (XA)): −0.1
Estimated Log(Do/w) of protonation state (Log; Basic Form (XB)): 1.6
Estimated Log(Do/w) of protonation state (Log; Monoprotic Acid): 0.9
Increase of Log(Do/w) from acidic form (XA) to basic form (XB) (Log; orders of magnitude / log units, listed as 1): ~ 1.7 and 1.7
Log(Do/w) (Log; pH 4.00, 0.1M Acetate Buffer): 0.04(3)
Log(Do/w) (Log; pH 5.00, 0.1M Acetate Buffer): 0.11(2)
Log(Do/w) (Log; pH 6.00, 0.1M Phosphate Buffer): 0.57(2)
Log(Do/w) (Log; pH 6.60, 0.1M Phosphate Buffer): 1.10(2)
Log(Do/w) (Log; pH 7.00, 0.1M Phosphate Buffer): 1.18(1)
Log(Do/w) (Log; pH 7.40, 0.1M Phosphate Buffer): 1.36(1)
Log(Do/w) (Log; pH 8.00, 0.1M Phosphate Buffer): 1.39(2)
Proportion of monoprotic species ([1]; pH 6.0 to 6.6): 80–83%
Mole fraction of acidic form (XA) ([1]; pH 7.4): ~0.003
Mole fraction of monoprotic species ([1]; pH 7.4): ~0.42
pKa1 [2]: 5.26
pKa2 [2]: 7.27
pKa avg [2]: 6.3
PI (phototoxicity index, IC50 dark / IC50 light) (MDA-MD-231 (breast CSC); MDA-MD-231): 3.5
IC50 (MDA-MD-231 (breast CSC); read-out: IC50 dark, MDA-MD-231, dark): 1010 µM
IC50 (MDA-MD-231 (breast CSC); read-out: IC50 light, MDA-MD-231, irradiation for one hour with blue light (450 nm)): 290 µM
PI (phototoxicity index, IC50 dark / IC50 light) (MCF7 (breast cancer); MCF7): ~1
IC50 (MCF7 (breast cancer); read-out: IC50 dark, MCF7, dark): > 500 µM
IC50 (MCF7 (breast cancer); read-out: IC50 light, MCF7, irradiation for one hour with blue light (450 nm)): > 500 µM
PI (phototoxicity index, IC50 dark / IC50 light) (MCF10A (normal)): >2.4
IC50 (MCF10A (normal); read-out: IC50 dark, dark): > 500 µM
IC50 (MCF10A (normal); [3]): 210 µM
PI (phototoxicity index, IC50 dark / IC50 light) (HeLa (cervical cancer)): 0.73
IC50 (HeLa (cervical cancer); read-out: IC50 dark, dark): 148 µM
IC50 (HeLa (cervical cancer); [3]): 202 µM
